Calls of active or inactive are those of the source. Residues, ends and D or L forms follow the SMILES beside them.

The subject of assay [1] is Mus musculus. In words: Decrease in body temperature in Swiss albino mouse at 10 mg/kg, sc. The assay is classed as functional, organism-based. Further details: dose 10 mg/kg. The settings on record: TDE = time-dependent effect. The method, boiled down:
(§1)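 Male Swiss albino CD1 mice injected s.c. (10 mL/kg); body temperature followed over time to beyond 3 h; 8–10 mice/group, mean ± SEM vs saline; two-way repeated-measures ANOVA.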

The test system of assay [2] is Mus musculus. The experiment in a line: Analgesic activity in Swiss Albino mouse assessed as inhibition of acetic acid-induced writhing responses at 0.3 mg/kg, iv. Further details: dose 0.3 mg/kg. The assay is classed as functional, organism-based. The essentials: (§2)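 Male Swiss albino CD1 mice (20–22 g); i.v. dosing 10 mL/kg, 15 min before i.p. 0.5% acetic acid; mice placed singly in large beakers, stretches counted over 5 min starting 5 min after acid. Dose–response plus time course at 0.3 mg/kg; 8–18 mice/group, mean ± SEM vs saline.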

In assay [3] the test system is Mus musculus. The experiment in a line: Antinociceptive effect in Swiss albino mouse assessed as reduction in jump latency between 300 ng to 3 ug, icv by hot plate test. The assay is classed as functional, organism-based. The essentials: (§3)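 Hot plate at 55 ± 0.5 °C, male Swiss albino CD1 mice confined by plastic cylinder, tested 20 min after icv injection (10 µL/mouse; Haley–McCormick method); paw licking and jump latencies recorded, 240 s cutoff, each mouse tested once. Levocabastine 1350 pmol icv alone or co-given with 300 ng agonist. 6–9 mice/group, mean ± SEM vs saline.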
Background: Thermal pain tests record how soon the animal reacts.

The subject of assay [4] is Mus musculus. The experiment in a line: Decrease in body temperature in sc dosed Swiss albino mouse. The assay is classed as functional, organism-based. The method, boiled down:
as §1

Assay [5] relates to Mus musculus. The experiment in a line: Antinociceptive effect in Swiss albino mouse assessed as reduction in paw licking latency between 300 ng to 3 ug, icv by hot plate test. The assay is classed as functional, organism-based. The method, boiled down: as §3
For assay [6], the system named is Mus musculus. In words: Antinociceptive effect in Swiss albino mouse assessed as reduction in jump latency at 1350 pmol, icv after 20 mins by hot plate test. The following applies: in the assay text read “300 ng” for “1350 pmol”. The assay is classed as functional, organism-based. The method, boiled down:
as §3

In assay [7] the test system is Mus musculus. The experiment in a line: Decrease in body temperature in Swiss albino mouse at 1 mg/kg, sc. The assay is classed as functional, organism-based. Further details: dose 1 mg/kg. The following applies: TDE = time-dependent effect. The method, boiled down: as §1
Assay [8] deals with Mus musculus. The experiment in a line: Decrease in body temperature in Swiss albino mouse at 3 mg/kg, iv. The following applies: TDE = time-dependent effect. More on the design: dose 3 mg/kg. The assay is classed as functional, organism-based. The essentials: (§4)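 Body temperature tracked over time after i.v. injection (10 mL/kg) in male Swiss albino CD1 mice (20–22 g); 6–8 mice/group, mean ± SEM vs saline; two-way repeated-measures ANOVA.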

The test system of assay [9] is Mus musculus. In words: Decrease in body temperature in Swiss albino mouse at 3 ug, icv after 90 mins. The assay is classed as functional, organism-based. The essentials:
(§5)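 icv doses 30 ng–3 µg (10 µL/mouse) in male Swiss albino CD1 mice; body temperature followed over 240 min. Mean body temperature over 4 h = AUC of time–response curve per mouse ÷ 240 min; ED35 = dose giving 35 °C mean over 4 h. 8 mice/group, mean ± SEM vs saline.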

Assay [10] deals with Mus musculus. The experiment in a line: Antinociceptive effect in Swiss albino mouse assessed as reduction in acetic acid-induced writhing responses at 30 mg/kg, po. A general note: An intraperitoneal irritant provokes the stretching counted in writhing tests.
For assay [11], the system named is Mus musculus. The experiment in a line: Decrease in body temperature in Swiss albino mouse at 3 ug, icv after 4 hrs relative to control. The assay is classed as functional, organism-based. The essentials: as §5
Assay [12] relates to Mus musculus. In words: Decrease in body temperature in iv dosed Swiss albino mouse. The assay is classed as functional, organism-based. The method, boiled down:
as §4

The test system of assay [13] is Mus musculus. The experiment in a line: Analgesic activity in iv dosed Swiss Albino mouse assessed as inhibition of acetic acid-induced writhing responses. The assay is classed as functional, organism-based. The method, boiled down:
as §2

Assay [14] deals with Mus musculus. In words: Antinociceptive effect in icv dosed Swiss albino mouse assessed as reduction in acetic acid-induced writhing responses at 1 mg/kg, sc to 10 mg/kg, sc. The assay is classed as functional, organism-based. The settings on record: in the assay text read “Swiss albino mouse” for “icv dosed Swiss albino mouse”. The method, boiled down:
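Writhing in male Swiss albino CD1 mice: s.c. dosing 1–10 mg/kg (10 mL/kg) 15 min before i.p. 0.5% acetic acid; stretches counted over 5 min starting 5 min after acid. 6–8 mice/group, mean ± SEM vs saline.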

Assay [15] relates to Mus musculus. The experiment in a line: Decrease in body temperature in Swiss albino mouse at 1 mg/kg, iv. The assay is classed as functional, organism-based. More on the design: dose 1 mg/kg. The following applies: TDE = time-dependent effect. The essentials: as §4
Assay [16] has as its system Mus musculus. In words: Decrease in body temperature in Swiss albino mouse at 100 ng, icv after 30 mins. The assay is classed as functional, organism-based. The method, boiled down:
as §5

The test system of assay [17] is Mus musculus. The experiment in a line: Decrease in body temperature in icv dosed Swiss albino mouse after 4 hrs. The assay is classed as functional. The essentials:
as §5

Assay [18] has as its system Mus musculus. The experiment in a line: Antinociceptive effect in Swiss albino mouse assessed as reduction in jump latency at 300 ng, icv after 20 mins by hot plate test. The assay is classed as functional, organism-based. The essentials: as §3
In assay [19] the target is Neurotensin receptor type 1 (Rattus norvegicus) (UniProt P20789). In words: Binding affinity at rat NTS1 receptor.
Neurotensin receptor type 1 (Rattus norvegicus), sequence (P20789 whole entry): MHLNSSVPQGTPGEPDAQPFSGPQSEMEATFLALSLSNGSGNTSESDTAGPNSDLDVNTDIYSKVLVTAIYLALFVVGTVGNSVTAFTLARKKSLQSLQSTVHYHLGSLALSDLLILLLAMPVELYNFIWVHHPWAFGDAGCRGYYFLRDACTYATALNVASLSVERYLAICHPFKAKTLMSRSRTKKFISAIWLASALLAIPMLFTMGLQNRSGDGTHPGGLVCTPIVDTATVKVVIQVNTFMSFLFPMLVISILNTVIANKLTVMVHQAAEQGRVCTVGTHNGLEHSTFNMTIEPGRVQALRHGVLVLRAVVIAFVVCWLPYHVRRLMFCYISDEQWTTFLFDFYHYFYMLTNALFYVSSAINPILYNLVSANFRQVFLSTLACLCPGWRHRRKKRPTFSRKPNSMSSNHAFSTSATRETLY

For the molecule `CC[C@H](C)[C@@H]1NC(=O)[C@H](Cc2ccc(O)cc2)NC(=O)[C@@H]2CCCN2C(=O)[C@H](CCCCN)NC(=O)[C@H](CCCCN)NC(=O)[C@H](CC(C)C)NC(=O)[C@H]([C@@H](C)CC)NC(=O)[C@H](Cc2ccc(O)cc2)NC(=O)[C@@H]2CCCN2C(=O)[C@H](CCCCN)NC(=O)[C@H](CCCCN)NC(=O)[C@H](CC(C)C)NC1=O` (cyclo(ILKKPYILKKPY)), the Activity entry is “tde” in the assay with Mus musculus [1]; “Dose-dependent effect” with Mus musculus [3]; “Dose-dependent effect” with Mus musculus [4]; “Dose-dependent effect” in the assay with Mus musculus [5]; “tde” in the assay on Mus musculus [7]; “tde” with Mus musculus [8]. Moreover, the Activity entry was “Dose-dependent effect” in the assay on Mus musculus [12], “Dose-dependent effect” in the assay with Mus musculus [13], “Dose-dependent effect” in the assay with Mus musculus [14] and “tde” with Mus musculus [15]. The result in the assay with Mus musculus [2], in the assay with Mus musculus [6], with Mus musculus [9], in the assay on Mus musculus [10], with Mus musculus [11] and with Mus musculus [16] was Active. For the same molecule, in the assay on Mus musculus [18], the outcome was Active. The molecule also gave an ED35 with Mus musculus [17] of 300 ng.

With `CCC(C)[C@H](NC(=O)[C@H](Cc1ccc(O)cc1)NC(=O)[C@@H]1CCCN1C(=O)[C@H](CCCNC(=N)N)NC(=O)[C@@H](N)CCCNC(=N)N)C(=O)N[C@@H](CC(C)C)C(=O)O` (single isomer, unassigned), in assay [19], the Activity came to 0.16 nmol.
